In assay [1] the test system is A2780. The experiment in a line: Compound was tested for in vitro growth inhibition of Ovarian carcinoma cell line panel A2780. Format: functional, cell-based, Homo sapiens. In short, it runs like this: (§1)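 Ovarian lines grown as monolayers in DMEM with 10% FBS, insulin, hydrocortisone and L-glutamine under 6% CO2. Cells were seeded at 3–5 × 10³/well and left to attach overnight. Compounds were freshly dissolved in DMA or water and applied for 96 h in quadruplicate wells. Growth was measured by SRB and reported as IC50.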

Assay [2] concerns CH1. The experiment in a line: Compound was tested for in vitro growth inhibition of Ovarian carcinoma cell line panel CH1-R. Format: functional, cell-based. Summed up:
as §1

Assay [3] concerns HT-1376. The experiment in a line: Compound was tested for in vitro growth inhibition of primary panel tumor cell line HT1376. It counts as functional, cell-based, Homo sapiens. In short, it runs like this:
(§2)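 Primary-panel lines kept in L15, RPMI 1640 plus pyruvate, or MEM, each with 10% FBS. Cells were seeded at 5×10^4–10^5 cells/mL, preincubated 24 h, then exposed 4 h to 0–200 μg/mL from a 2 mg/mL stock in 10% DMA/PBS. After washout and 72 h further growth, cells were read by SRB. IC50 was the concentration giving 50% survival versus untreated controls.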

Assay [4] concerns HX62 cell line. The experiment in a line: Compound was tested for in vitro growth inhibition of Ovarian carcinoma cell line panel HX62. Format: functional, cell-based, Homo sapiens. Summed up:
as §1

Assay [5] deals with SW 1116. The experiment in a line: Compound was tested for in vitro growth inhibition of primary panel tumor cell line SW1116. It counts as functional, cell-based, Homo sapiens. In short, it runs like this: as §2
The test system of assay [6] is A2780. As to the kind of experiment: Compound was tested for in vitro growth inhibition of Ovarian carcinoma cell line panel A2780-R. It counts as functional, cell-based, Homo sapiens. In short, it runs like this: as §1
The subject of assay [7] is HT-29. The experiment in a line: Compound was tested for in vitro growth inhibition of primary panel tumor cell line HT-29/219. It counts as functional, cell-based, Homo sapiens. Summed up:
as §2

Assay [8] has as its system SW-620. The experiment in a line: Compound was tested for in vitro growth inhibition of primary panel tumor cell lines SW620. It counts as functional, cell-based, Homo sapiens. In short, it runs like this:
as §2

Assay [9] deals with SK-OV-3. As to the kind of experiment: Compound was tested for in vitro growth inhibition of Ovarian carcinoma cell line panel SK-OV-3. It counts as functional, cell-based, Homo sapiens. Summed up:
as §1

In assay [10] the test system is ZR-75-1. As to the kind of experiment: Compound was tested for in vitro growth inhibition of primary panel tumor cell linZR-75-1. Format: functional, cell-based, Homo sapiens. In short, it runs like this: as §2
Assay [11] has as its system CH1. The experiment in a line: Compound was tested for in vitro growth inhibition of Ovarian carcinoma cell line panel CH1. Format: functional, cell-based. In short, it runs like this: as §1
Assay [12] concerns SK-OV-3. As to the kind of experiment: Compound was tested for in vitro growth inhibition of primary panel tumor cell line SK-OV-3. Format: functional, cell-based, Homo sapiens. In short, it runs like this:
as §2

The term IC50 denotes the concentration needed to halve the response being measured. A high value points to a need for much substance. On to CISPLATIN, for which the IC50 was 1.2 µM in assay [1]; 0.56 µM in [2]; 23 µM in [3]; 18 µM in [4]; 163 µM in [5]; 10 µM in assay [6]. Moreover, the IC50 came to 17 µM in assay [7]; 167 µM in [8]; 5.2 µM in assay [9]; 27 µM in assay [10]; 0.12 µM in [11]; 23 µM in assay [12].

The values above are taken from ChEMBL document CHEMBL1129059, “Antitumor properties of some 2-[(dimethylamino)methyl]phenylgold(III) complexes” (J Med Chem, 1996).
